Assay [1] concerns the target Melanocortin receptor 3 (Homo sapiens) (UniProt P41968). Briefly: Agonist activity at human MC3R expressed in CHO cells assessed as increase in IBMX-induced cAMP accumulation at 10 uM after 45 mins by [125I]cAMP flash plate assay relative to MT-2.
The species entered for assay [2] is Mus musculus. Briefly: Selectivity ratio of EC50 for mouse MC3R to EC50 for mouse MC4R.
The species entered for assay [3] is Mus musculus. Briefly: Selectivity ratio of EC50 for mouse MC3R to EC50 for mouse MC5R.
Assay [4] addresses Melanocortin receptor 3 (Mus musculus) (UniProt P33033). In words: Agonist activity at mouse MC3R expressed in HEK293 cells assessed as increase in forskolin-induced cAMP accumulation at 100 uM preincubated for 2 hrs followed by biotinylated cAMP addition and subsequent incubation for 2 hrs by AlphaScreen assay relative to NDP-MSH. The class given is functional, cell-based. The procedure, abridged: (§1)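 HEK293 cells stably expressing mouse MC1R, MC3R, MC4R or MC5R, at 70-90% confluence, were detached with Versene at 37 °C and plated at 10,000 cells/well. Stimulation buffer was HBSS with 5 mM HEPES, 0.5 mM IBMX and 0.1% BSA, pH 7.4, plus anti-cAMP acceptor beads. Peptide from 10^-2 M DMSO stock was added and incubated 2 hr in the dark at room temperature. Forskolin at 10^-4 M was the reference stimulus.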
Background: Changes in cAMP serve as a functional read-out for many G protein-coupled receptors.

Assay [5] is filed under the species Mus musculus. Briefly: Selectivity ratio of EC50 for mouse MC3R to EC50 for mouse MC1R.
For assay [6], the target named is Melanocortin receptor 4 (Mus musculus) (UniProt P56450). Briefly: Agonist activity at mouse MC4R expressed in HEK293 cells assessed as increase in forskolin-induced cAMP accumulation at 100 uM preincubated for 2 hrs followed by biotinylated cAMP addition and subsequent incubation for 2 hrs by AlphaScreen assay relative to NDP-MSH. It counts as functional, cell-based. In outline: as §1

For assay [7], the species on record is Mus musculus. In words: Selectivity ratio of EC50 for mouse MC4R to EC50 for mouse MC3R.
For assay [8], the target named is Melanocyte-stimulating hormone receptor (Mus musculus) (UniProt Q01727). Briefly: Agonist activity at mouse MC1R expressed in HEK293 cells assessed as increase in forskolin-induced cAMP accumulation at 100 uM preincubated for 2 hrs followed by biotinylated cAMP addition and subsequent incubation for 2 hrs by AlphaScreen assay relative to NDP-MSH. The class given is functional, cell-based. The procedure, abridged: as §1

In assay [9] the target is Melanocortin receptor 5 (Mus musculus) (UniProt P41149). In words: Agonist activity at mouse MC5R expressed in HEK293 cells assessed as increase in forskolin-induced cAMP accumulation at 100 uM preincubated for 2 hrs followed by biotinylated cAMP addition and subsequent incubation for 2 hrs by AlphaScreen assay relative to NDP-MSH. It counts as functional, cell-based. The procedure, abridged: as §1

A further assay has as its target Melanocortin receptor 3 (Mus musculus, UniProt P33033). Briefly: Agonist activity at mouse MC3R expressed in HEK293 cells assessed as increase in forskolin-induced cAMP accumulation preincubated for 2 hrs followed by biotinylated cAMP addition and subsequent incubation for 2 hrs by AlphaScreen assay. The class given is functional, cell-based. The procedure, abridged: as §1

For assay [10], the species on record is Mus musculus. Briefly: Selectivity ratio of EC50 for mouse MC5R to EC50 for mouse MC1R.
Another assay deals with Melanocortin receptor 5 (Mus musculus, UniProt P41149). Briefly: Agonist activity at mouse MC5R expressed in HEK293 cells assessed as increase in forskolin-induced cAMP accumulation preincubated for 2 hrs followed by biotinylated cAMP addition and subsequent incubation for 2 hrs by AlphaScreen assay. The class given is functional, cell-based. In outline: as §1
The species entered for assay [11] is Mus musculus. Briefly: Selectivity ratio of EC50 for mouse MC4R to EC50 for mouse MC1R.

Data on twelve molecules can be found in ChEMBL document CHEMBL3994610, “A Macrocyclic Agouti-Related Protein/[Nle4,DPhe7]α-Melanocyte Stimulating Hormone Chimeric Scaffold Produces Subnanomolar Melanocortin Receptor Ligands” (J Med Chem, 2017).

Square brackets hold non-standard residues; d marks the D form. Peptide text beside a SMILES is read from it. Dap = NC[C@H](N)C(=O)O

Melanocyte-stimulating hormone receptor (Mus musculus), sequence (Q01727 whole entry, looked up): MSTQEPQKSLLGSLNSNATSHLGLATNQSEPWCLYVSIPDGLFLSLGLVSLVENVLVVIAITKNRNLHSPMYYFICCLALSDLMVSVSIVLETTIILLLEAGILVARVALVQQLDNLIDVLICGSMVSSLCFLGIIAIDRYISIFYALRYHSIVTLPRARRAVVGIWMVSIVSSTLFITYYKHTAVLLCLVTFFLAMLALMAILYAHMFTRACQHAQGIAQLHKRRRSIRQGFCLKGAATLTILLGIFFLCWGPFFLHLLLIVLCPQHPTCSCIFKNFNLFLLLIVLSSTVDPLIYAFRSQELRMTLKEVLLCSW
Melanocortin receptor 4 (Mus musculus), sequence (P56450 whole entry): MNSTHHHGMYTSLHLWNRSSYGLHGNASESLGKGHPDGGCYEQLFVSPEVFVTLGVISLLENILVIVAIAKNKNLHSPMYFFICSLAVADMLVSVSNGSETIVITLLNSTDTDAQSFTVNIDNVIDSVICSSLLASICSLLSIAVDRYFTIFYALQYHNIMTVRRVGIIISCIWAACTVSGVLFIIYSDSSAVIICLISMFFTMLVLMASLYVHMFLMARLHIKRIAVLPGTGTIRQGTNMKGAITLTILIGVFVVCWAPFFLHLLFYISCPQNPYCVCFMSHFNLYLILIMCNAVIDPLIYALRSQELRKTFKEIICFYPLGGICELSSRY
Melanocortin receptor 3, sequence (P33033 whole entry): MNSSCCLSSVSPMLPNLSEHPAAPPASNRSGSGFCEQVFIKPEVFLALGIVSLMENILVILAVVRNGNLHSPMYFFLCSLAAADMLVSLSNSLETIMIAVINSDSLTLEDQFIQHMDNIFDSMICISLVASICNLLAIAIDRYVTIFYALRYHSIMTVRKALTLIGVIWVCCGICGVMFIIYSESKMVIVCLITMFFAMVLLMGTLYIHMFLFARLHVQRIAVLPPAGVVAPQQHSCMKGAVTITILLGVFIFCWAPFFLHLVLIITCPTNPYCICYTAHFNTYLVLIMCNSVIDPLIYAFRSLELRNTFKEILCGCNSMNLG
Melanocortin receptor 3 (Mus musculus), sequence (P33033 whole entry): as above
Melanocortin receptor 3 (Homo sapiens), sequence (P41968 whole entry, looked up): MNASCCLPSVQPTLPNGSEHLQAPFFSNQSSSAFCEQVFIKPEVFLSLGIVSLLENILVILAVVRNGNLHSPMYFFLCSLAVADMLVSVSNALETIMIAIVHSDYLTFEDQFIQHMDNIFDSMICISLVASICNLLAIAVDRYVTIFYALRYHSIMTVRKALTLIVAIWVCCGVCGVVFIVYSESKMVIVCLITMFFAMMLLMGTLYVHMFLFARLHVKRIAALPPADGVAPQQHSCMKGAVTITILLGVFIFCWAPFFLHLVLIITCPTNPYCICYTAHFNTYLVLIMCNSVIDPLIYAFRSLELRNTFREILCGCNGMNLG
Melanocortin receptor 5, sequence (P41149 whole entry): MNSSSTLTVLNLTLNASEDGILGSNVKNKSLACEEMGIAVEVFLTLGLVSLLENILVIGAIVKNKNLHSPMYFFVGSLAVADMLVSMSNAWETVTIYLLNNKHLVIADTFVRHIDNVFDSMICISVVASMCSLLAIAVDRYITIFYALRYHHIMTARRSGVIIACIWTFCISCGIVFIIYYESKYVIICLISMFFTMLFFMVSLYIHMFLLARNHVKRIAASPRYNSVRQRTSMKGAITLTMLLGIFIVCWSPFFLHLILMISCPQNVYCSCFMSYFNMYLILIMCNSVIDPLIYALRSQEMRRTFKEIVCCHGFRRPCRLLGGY
Melanocortin receptor 5 (Mus musculus), sequence (P41149 whole entry): as above

As for `CCCC[C@H](NC(C)=O)C(=O)N[C@H]1CC(=O)NCCCC[C@@H](C(=O)N2CCC[C@H]2C(=O)N[C@H](C(N)=O)C(C)C)NC(=O)[C@H](Cc2c[nH]c3ccccc23)NC(=O)[C@H](CCCNC(=N)N)NC(=O)[C@@H](Cc2ccccc2)NC(=O)[C@@H]2CCCN2C1=O`, in [1], the Efficacy was 12%.
On to `C[C@@H]1NC(=O)[C@H](CC(N)=O)NC(=O)[C@H](Cc2c[nH]c3ccccc23)NC(=O)[C@H](CCCNC(=N)N)NC(=O)[C@@H](Cc2ccccc2)NC(=O)[C@H](Cc2cnc[nH]2)NC(=O)[C@@H]2CCCN2C(=O)[C@H]2CCCN2C(=O)[C@H](Cc2ccccc2)NC1=O` (cyclo(H[dF]RWNAF[dP]P)), for which, in the assay filed under Mus musculus [2], the Ratio EC50 is 23.
As to `C[C@@H]1NC(=O)[C@H](CN)NC(=O)[C@H](Cc2c[nH]c3ccccc23)NC(=O)[C@H](CCCNC(=N)N)NC(=O)[C@@H](Cc2ccccc2)NC(=O)[C@H](Cc2cnc[nH]2)NC(=O)[C@@H]2CCCN2C(=O)[C@H]2CCCN2C1=O` (cyclo(H[dF]RW[Dap]A[dP]P)), the results for the Ratio EC50 in the assay filed under Mus musculus [2] and in the assay filed under Mus musculus [3] were 25 and greater than 100, respectively.
Take `N=C(N)NCCC[C@@H]1NC(=O)[C@@H](Cc2ccccc2)NC(=O)[C@H](Cc2cnc[nH]2)NC(=O)[C@@H]2CCCN2C(=O)[C@H]2CCCN2C(=O)[C@H](CN)NC(=O)[C@H](Cc2c[nH]c3ccccc23)NC1=O` (cyclo(H[dF]RW[Dap][dP]P)): in [4], the Activity worked out at 65%. The Ratio EC50 in the assay listed under Mus musculus [5] and in the assay filed under Mus musculus [3] was greater than 100 each time.
Consider `N=C(N)NCCC[C@@H]1NC(=O)[C@@H](Cc2ccccc2)NC(=O)[C@H](Cc2cnc[nH]2)NC(=O)[C@@H]2CCCN2C(=O)[C@H]2CCCN2C(=O)[C@H](Cc2c[nH]c3ccccc23)NC1=O` (cyclo(H[dF]RW[dP]P)), for which the Activity in assay [4] came out at 60%; in [6], 65%.
In the case of `C[C@@H]1NC(=O)[C@H](CC(N)=O)NC(=O)[C@H](Cc2c[nH]c3ccccc23)NC(=O)[C@H](CCCNC(=N)N)NC(=O)[C@@H](Cc2ccccc2)NC(=O)[C@@H]2CCCN2C(=O)[C@H]2CCCN2C(=O)[C@H](Cc2ccccc2)NC1=O` (cyclo(P[dF]RWNAF[dP])), the Activity in assay [4] was found to be 45%. Moreover, the figures for the Ratio EC50 in the assay filed under Mus musculus [7], in the assay filed under Mus musculus [5] and in the assay filed under Mus musculus [3] were greater than 300, greater than 100 and greater than 1000, respectively.
For `C[C@@H]1NC(=O)[C@H](CC(N)=O)NC(=O)[C@H](Cc2c[nH]c3ccccc23)NC(=O)[C@H](CCCNC(=N)N)NC(=O)[C@@H](Cc2ccccc2)NC(=O)[C@@H]2CCCN2C(=O)[C@H]2CCCN2C1=O` (cyclo(P[dF]RWNA[dP])), the Activity in assay [4] turned out to be 55%. In addition, the Ratio EC50 in the assay listed under Mus musculus [7] was greater than 100; in the assay filed under Mus musculus [5], greater than 100; in the assay filed under Mus musculus [3], greater than 1000.
For the molecule `N=C(N)NCCC[C@@H]1NC(=O)[C@@H](Cc2ccccc2)NC(=O)[C@@H]2CCCN2C(=O)[C@H]2CCCN2C(=O)[C@H](CC(N)=O)NC(=O)[C@H](Cc2c[nH]c3ccccc23)NC1=O` (cyclo(P[dF]RWN[dP])), the Activity stood at 85% in assay [8], 85% in assay [6] and 25% in assay [9]. Also, the Ratio EC50 in the assay filed under Mus musculus [5] was greater than 2500. Further, the EC50 at Melanocortin receptor 3 was greater than 100 µM.
Take `C[C@@H]1NC(=O)[C@H](CN)NC(=O)[C@H](Cc2c[nH]c3ccccc23)NC(=O)[C@H](CCCNC(=N)N)NC(=O)[C@@H](Cc2ccccc2)NC(=O)[C@@H]2CCCN2C(=O)[C@H]2CCCN2C(=O)[C@H](Cc2ccccc2)NC1=O` (cyclo(P[dF]RW[Dap]AF[dP])): the results for the Activity in [4] and in assay [8] were 70% and 45%, respectively.
In the case of `C[C@@H]1NC(=O)[C@H](CN)NC(=O)[C@H](Cc2c[nH]c3ccccc23)NC(=O)[C@H](CCCNC(=N)N)NC(=O)[C@@H](Cc2ccccc2)NC(=O)[C@@H]2CCCN2C(=O)[C@H]2CCCN2C1=O` (cyclo(P[dF]RW[Dap]A[dP])), the Activity in [4] was determined as 70%. The Ratio EC50 was greater than 300 in the assay filed under Mus musculus [7] and greater than 1000 in the assay filed under Mus musculus [3].
Consider `N=C(N)NCCC[C@@H]1NC(=O)[C@@H](Cc2ccccc2)NC(=O)[C@@H]2CCCN2C(=O)[C@H]2CCCN2C(=O)[C@H](CN)NC(=O)[C@H](Cc2c[nH]c3ccccc23)NC1=O` (cyclo(P[dF]RW[Dap][dP])), for which the values for the Activity in assay [8] and in assay [6] were 75% and 35%, respectively. For the same molecule, the Ratio EC50 in the assay filed under Mus musculus [10], in the assay listed under Mus musculus [5] and in the assay filed under Mus musculus [11] was greater than 500 in each case. Besides, the EC50 on Melanocortin receptor 5 and at Melanocortin receptor 3 was greater than 100 µM in each case.
With `N=C(N)NCCC[C@@H]1NC(=O)[C@@H](Cc2ccccc2)NC(=O)[C@@H]2CCCN2C(=O)[C@H]2CCCN2C(=O)[C@H](Cc2c[nH]c3ccccc23)NC1=O` (cyclo(P[dF]RW[dP])), the Activity in [6] came to 50%. For the same molecule, at Melanocortin receptor 3, the EC50 is greater than 100 µM.

Usually EC50 stands for the midpoint of the concentration-response curve.
